# Laboratory results published in ChEMBL document CHEMBL4130370, “Discovery of 5,6-diaryl-1,2,4-triazines hybrids as potential apoptosis inducers” (Eur J Med Chem, 2017).
# Active and inactive are the calls of the source. No cut-off for these calls is given here.
# How the values were obtained:
# ECa-109 cell line = assay: Antiproliferative activity against human EC109 cells after 48 hrs by MTT assay; type: functional, cell-based; conditions: ECa-109, 48 h
# Method in brief: (§1)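 Cells exposed to compounds for 48 h, then read by MTT. IC50 is the concentration giving 50% inhibition of tumour cell proliferation, taken from dose-response curves. Values are means±SD of three independent experiments. 5-FU was the reference drug.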
# MGC-803 [1] = assay: Antiproliferative activity against human MGC803 cells after 48 hrs by MTT assay; type: functional, cell-based; conditions: MGC-803, 48 h; method in brief: as §1
# PC-3 = assay: Antiproliferative activity against human PC3 cells after 48 hrs by MTT assay; type: functional, cell-based; conditions: PC-3, 48 h; method in brief: as §1
# MGC-803 [2] = assay: Cell cycle arrest in human MGC803 cells assessed as accumulation at S phase at 6 uM after 48 hrs by propidium iodide-staining based flow cytometry (25.56%); type: functional
# Method in brief: (§2)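 MGC-803 cells treated at 0, 6 or 8 µM for 48 h. Cells then fixed, stained with propidium iodide and analysed by flow cytometry for cell-cycle phase distribution.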
# MGC-803 [3] = assay: Cell cycle arrest in human MGC803 cells assessed as accumulation at G2/M phase at 6 uM after 48 hrs by propidium iodide-staining based flow cytometry (19.75%); type: functional; method in brief: as §2
# MGC-803 [4] = assay: Induction of apoptosis in human MGC803 cells assessed as late apoptotic cells at 6 uM after 48 hrs Annexin V-FITC/propidium iodide based flow cytometry (1%); type: functional
# Method in brief: (§3)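 MGC-803 cells treated at 0, 6, 8 or 10 µM for 48 h. Cells then double-stained with Annexin V-FITC and propidium iodide and analysed by biparametric flow cytometry.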
# MGC-803 [5] = assay: Induction of apoptosis in human MGC803 cells assessed as increase in DR4 expression after 48 hrs by Western blot analysis; type: functional, cell-based
# Method in brief: (§4)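 MGC-803 cells treated at 0, 6, 8 or 10 µM for 48 h, then Western blotted. Band levels analysed statistically against control. Results representative of three independent experiments.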
# MGC-803 [6] = assay: Induction of apoptosis in human MGC803 cells assessed as increase in cleaved PARP expression after 48 hrs by Western blot analysis; type: functional, cell-based; method in brief: as §4
# MGC-803 [7] = assay: Induction of apoptosis in human MGC803 cells assessed as nuclear condensation at 6 to 10 uM after 48 hrs by Hoechst 33258-staining based fluorescent microscopy; type: functional, cell-based
# Method in brief: (§5)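 MGC-803 cells incubated at the indicated concentrations for 48 h. Nuclei then stained (legend says DAPI; methods say Hoechst 33258) and viewed by fluorescence microscopy at ×400.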
# MGC-803 [8] = assay: Cell cycle arrest in human MGC803 cells assessed as accumulation at G2/M phase after 48 hrs by propidium iodide-staining based flow cytometry; type: functional; method in brief: as §2
# MGC-803 [9] = assay: Induction of apoptosis in human MGC803 cells assessed as nuclear fragmentation at 6 to 10 uM after 48 hrs by Hoechst 33258-staining based fluorescent microscopy; type: functional, cell-based; method in brief: as §5
# MGC-803 [10] = assay: Induction of apoptosis in human MGC803 cells assessed as late apoptotic cells at 10 uM after 48 hrs Annexin V-FITC/propidium iodide based flow cytometry (1%); type: functional; method in brief: as §3
# MGC-803 [11] = assay: Cell cycle arrest in human MGC803 cells assessed as accumulation at G1 phase at 8 uM after 48 hrs by propidium iodide-staining based flow cytometry (50.18%); type: functional; method in brief: as §2
# MGC-803 [12] = assay: Induction of mitochondrial membrane potential loss in human MGC803 cells assessed as collapse of the mitochondrial membrane potential at 8 uM after 48 hrs by JC-1 staining based flow cytometry (reference value: 4.1%); type: functional
# Method in brief: (§6)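 MGC-803 cells treated with vehicle or 6, 8 or 10 µM for 48 h. Mitochondrial membrane potential measured by JC-1 dye retention on flow cytometry.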
# MGC-803 [13] = assay: Induction of apoptosis in human MGC803 cells assessed as necrotic cells at 10 uM after 48 hrs Annexin V-FITC/propidium iodide based flow cytometry (0.1%); type: functional; method in brief: as §3
# MGC-803 [14] = assay: Cell cycle arrest in human MGC803 cells assessed as accumulation at S phase at 8 uM after 48 hrs by propidium iodide-staining based flow cytometry (25.56%); type: functional; method in brief: as §2
# MGC-803 [15] = assay: Inhibition of colony formation in human MGC803 cells up to 8 uM after 7 days; type: functional, cell-based
# Method in brief: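 MGC-803 cells treated at various concentrations for about a week. Colonies then imaged and compared with untreated control.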
# MGC-803 [16] = assay: Induction of mitochondrial membrane potential loss in human MGC803 cells assessed as collapse of the mitochondrial membrane potential at 6 uM after 48 hrs by JC-1 staining based flow cytometry (reference value: 4.1%); type: functional; method in brief: as §6
# MGC-803 [17] = assay: Induction of apoptosis in human MGC803 cells assessed as increase in cleaved caspase-3 expression after 48 hrs by Western blot analysis; type: functional, cell-based; method in brief: as §4
# MGC-803 [18] = assay: Induction of mitochondrial membrane potential loss in human MGC803 cells after 48 hrs by JC-1 staining based flow cytometry; type: functional, cell-based; method in brief: as §6
# MGC-803 [19] = assay: Induction of apoptosis in human MGC803 cells assessed as increase in cleaved caspase-9 expression after 48 hrs by Western blot analysis; type: functional, cell-based; method in brief: as §4
# MGC-803 [20] = assay: Induction of apoptosis in human MGC803 cells assessed as increase in Bax expression after 48 hrs by Western blot analysis; type: functional, cell-based; method in brief: as §4
# MGC-803 [21] = assay: Induction of apoptosis in human MGC803 cells assessed as early apoptotic cells at 8 uM after 48 hrs Annexin V-FITC/propidium iodide based flow cytometry (2.3%); type: functional; method in brief: as §3
# MGC-803 [22] = assay: Induction of apoptosis in human MGC803 cells assessed as necrotic cells at 6 uM after 48 hrs Annexin V-FITC/propidium iodide based flow cytometry (0.1%); type: functional; method in brief: as §3
# MGC-803 [23] = assay: Induction of apoptosis in human MGC803 cells assessed as decrease in Bcl2 expression up to 10 uM after 48 hrs by Western blot analysis; type: functional, cell-based
# GES1 = assay: Cytotoxicity against human GES-1 cells after 48 hrs by MTT assay; type: cell-based; conditions: GES1, 48 h
# MGC-803 [24] = assay: Cell cycle arrest in human MGC803 cells assessed as accumulation at G1 phase at 6 uM after 48 hrs by propidium iodide-staining based flow cytometry (50.18%); type: functional; method in brief: as §2
# MGC-803 [25] = assay: Induction of apoptosis in human MGC803 cells assessed as necrotic cells at 8 uM after 48 hrs Annexin V-FITC/propidium iodide based flow cytometry (0.1%); type: functional; method in brief: as §3
# MGC-803 [26] = assay: Induction of apoptosis in human MGC803 cells assessed as early apoptotic cells at 6 uM after 48 hrs Annexin V-FITC/propidium iodide based flow cytometry (2.3%); type: functional; method in brief: as §3
# MGC-803 [27] = assay: Induction of apoptosis in human MGC803 cells assessed as decrease in Bcl-xl expression up to 10 uM after 48 hrs by Western blot analysis; type: functional, cell-based
# MGC-803 [28] = assay: Induction of apoptosis in human MGC803 cells assessed as viable cells at 6 uM after 48 hrs Annexin V-FITC/propidium iodide based flow cytometry (96.5%); type: functional; conditions: MGC-803, 48 h, read-out: Activity; method in brief: as §3
# MGC-803 [29] = assay: Induction of apoptosis in human MGC803 cells assessed as viable cells at 10 uM after 48 hrs Annexin V-FITC/propidium iodide based flow cytometry (96.5%); type: functional; conditions: MGC-803, 48 h, read-out: Activity; method in brief: as §3
# MGC-803 [30] = assay: Cell cycle arrest in human MGC803 cells assessed as accumulation at G2/M phase at 8 uM after 48 hrs by propidium iodide-staining based flow cytometry (19.75%); type: functional; method in brief: as §2
# MGC-803 [31] = assay: Induction of apoptosis in human MGC803 cells assessed as early apoptotic cells at 10 uM after 48 hrs Annexin V-FITC/propidium iodide based flow cytometry (2.3%); type: functional; method in brief: as §3
# MGC-803 [32] = assay: Induction of apoptosis in human MGC803 cells assessed as chromatin condensation at 6 to 10 uM after 48 hrs by Hoechst 33258-staining based fluorescent microscopy; type: functional, cell-based; method in brief: as §5
# MGC-803 [33] = assay: Induction of mitochondrial membrane potential loss in human MGC803 cells assessed as collapse of the mitochondrial membrane potential at 10 uM after 48 hrs by JC-1 staining based flow cytometry (reference value: 4.1%); type: functional; method in brief: as §6
# MGC-803 [34] = assay: Induction of apoptosis in human MGC803 cells after 48 hrs Annexin V-FITC/propidium iodide based flow cytometry; type: functional, cell-based; method in brief: as §3
# MGC-803 [35] = assay: Induction of morphological changes in human MGC803 cells assessed as rounding up of cells at 6 to 10 uM after 48 hrs by inverted microscopic analysis; type: functional, cell-based
# Method in brief: (§7)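 MGC-803 cells incubated at 0, 6, 8 or 10 µM for 48 h. Morphology then recorded under an inverted microscope at ×400.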
# MGC-803 [36] = assay: Induction of morphological changes in human MGC803 cells assessed as formation of cell debris at 6 to 10 uM after 48 hrs by inverted microscopic analysis; type: functional, cell-based; method in brief: as §7
# MGC-803 [37] = assay: Induction of apoptosis in human MGC803 cells assessed as late apoptotic cells at 8 uM after 48 hrs Annexin V-FITC/propidium iodide based flow cytometry (1%); type: functional; method in brief: as §3
# MGC-803 [38] = assay: Induction of apoptosis in human MGC803 cells assessed as viable cells at 8 uM after 48 hrs Annexin V-FITC/propidium iodide based flow cytometry (96.5%); type: functional; conditions: MGC-803, 48 h, read-out: Activity; method in brief: as §3
structure (smiles),measurement,setting,value
O=c1[nH]cc(F)c(=O)[nH]1 [FLUOROURACIL],IC50,ECa-109 cell line,56.2 µM
same,IC50,MGC-803 [1],9.79 µM
same,IC50,PC-3,12.9 µM
c1ccc(Cn2cc(CSc3nnc(-c4ccccc4)c(-c4ccccc4)n3)nn2)cc1,IC50,ECa-109 cell line,11.1 µM
same,IC50,MGC-803 [1],11.3 µM
same,IC50,PC-3,15.6 µM
Clc1ccc(Cn2cc(CSc3nnc(-c4ccccc4)c(-c4ccccc4)n3)nn2)cc1,IC50,ECa-109 cell line,24.2 µM
same,IC50,MGC-803 [1],13.2 µM
same,IC50,PC-3,14.7 µM
Fc1ccc(Cn2cc(CSc3nnc(-c4ccccc4)c(-c4ccccc4)n3)nn2)cc1,Activity,MGC-803 [2],25.11%
same,Activity,MGC-803 [3],26.75%
same,Activity,MGC-803 [4],2.9%
same,Activity,MGC-803 [5],Dose-dependent effect
same,Activity,MGC-803 [6],Dose-dependent effect
same,Activity,MGC-803 [7],Active
same,Activity,MGC-803 [8],Dose-dependent effect
same,Activity,MGC-803 [9],Active
same,Activity,MGC-803 [10],27.3%
same,Activity,MGC-803 [11],30.03%
same,Activity,MGC-803 [12],17%
same,Activity,MGC-803 [13],0.1%
same,Activity,MGC-803 [14],25.87%
same,inhibition,MGC-803 [15],Dose-dependent effect
same,Activity,MGC-803 [16],5.2%
same,IC50,ECa-109 cell line,19.1 µM
same,Activity,MGC-803 [17],Dose-dependent effect
same,Activity,MGC-803 [18],Dose-dependent effect
same,Activity,MGC-803 [19],Dose-dependent effect
same,Activity,MGC-803 [20],Dose-dependent effect
same,Activity,MGC-803 [21],16.9%
same,Activity,MGC-803 [22],0.2%
same,Activity,MGC-803 [23],Active
same,IC50,GES1,31.7 µM
same,Activity,MGC-803 [24],41.49%
same,Activity,MGC-803 [25],0.2%
same,Activity,MGC-803 [26],8.2%
same,Activity,MGC-803 [27],Active
same,viability at 6 µM,MGC-803 [28],88.7%
same,viability at 10 µM,MGC-803 [29],45.1%
same,Activity,MGC-803 [30],34.39%
same,Activity,MGC-803 [31],27.5%
same,Activity,MGC-803 [32],Active
same,Activity,MGC-803 [33],42.9%
same,Activity,MGC-803 [34],Dose-dependent effect
same,Activity,MGC-803 [35],Active
same,IC50,MGC-803 [1],7.59 µM
same,Activity,MGC-803 [36],Active
same,IC50,PC-3,10.6 µM
same,Activity,MGC-803 [37],7%
same,viability at 8 µM,MGC-803 [38],75.9%
